How the values were obtained:
[1] = molecular target: T1, Growth hormone secretagogue receptor type 1 (Homo sapiens, UniProt Q92847); experiment: Agonist activity at human GHS receptor assessed as intracellular myo-IP1 secretion after 90 mins by HTRF analysis; format: functional, cell-based; details: read-out: EC50
[2] = molecular target: T1, Growth hormone secretagogue receptor type 1; experiment: Displacement of human [125I]-ghrelin from GHS-R1a (unknown origin) expressed in HEK293 cell membranes after 1 hr by radioligand binding assay; details: read-out: IC50
[3] = molecular target: Voltage-gated inwardly rectifying potassium channel KCNH2 (Homo sapiens, UniProt Q12809); experiment: Inhibition of human ERG expressed in CHO cells; format: cell-based
Voltage-gated inwardly rectifying potassium channel KCNH2, sequence (Q12809 whole entry): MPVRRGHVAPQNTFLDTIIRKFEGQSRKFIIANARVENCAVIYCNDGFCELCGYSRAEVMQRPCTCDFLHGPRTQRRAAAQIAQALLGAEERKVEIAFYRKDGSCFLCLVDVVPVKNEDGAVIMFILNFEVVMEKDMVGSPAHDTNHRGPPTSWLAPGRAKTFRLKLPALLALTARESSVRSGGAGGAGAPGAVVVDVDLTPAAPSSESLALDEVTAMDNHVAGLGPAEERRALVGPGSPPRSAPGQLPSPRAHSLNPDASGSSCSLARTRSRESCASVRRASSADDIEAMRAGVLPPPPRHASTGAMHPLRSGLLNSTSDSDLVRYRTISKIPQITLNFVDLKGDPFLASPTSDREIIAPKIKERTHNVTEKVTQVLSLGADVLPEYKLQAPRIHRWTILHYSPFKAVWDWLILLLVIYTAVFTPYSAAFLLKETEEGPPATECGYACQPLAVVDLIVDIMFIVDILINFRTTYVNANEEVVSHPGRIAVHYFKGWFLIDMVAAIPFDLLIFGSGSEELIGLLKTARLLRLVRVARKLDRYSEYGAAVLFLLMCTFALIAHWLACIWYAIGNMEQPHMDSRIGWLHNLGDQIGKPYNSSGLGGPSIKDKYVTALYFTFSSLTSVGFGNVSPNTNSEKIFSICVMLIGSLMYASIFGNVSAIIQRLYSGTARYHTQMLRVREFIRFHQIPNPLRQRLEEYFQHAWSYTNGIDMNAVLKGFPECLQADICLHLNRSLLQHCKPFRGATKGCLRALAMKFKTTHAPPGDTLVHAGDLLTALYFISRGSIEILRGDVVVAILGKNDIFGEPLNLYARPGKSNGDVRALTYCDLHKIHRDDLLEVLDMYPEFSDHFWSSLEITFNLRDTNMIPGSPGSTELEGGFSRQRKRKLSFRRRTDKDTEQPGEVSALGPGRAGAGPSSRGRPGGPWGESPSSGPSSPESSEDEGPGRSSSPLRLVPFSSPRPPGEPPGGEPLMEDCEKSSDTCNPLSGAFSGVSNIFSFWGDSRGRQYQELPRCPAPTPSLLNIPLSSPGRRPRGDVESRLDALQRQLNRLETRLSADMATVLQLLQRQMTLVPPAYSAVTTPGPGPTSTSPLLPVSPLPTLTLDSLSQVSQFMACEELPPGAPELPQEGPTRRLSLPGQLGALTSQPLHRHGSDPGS
Summary of the method: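 hERG currents recorded from CHO cells expressing hERG.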

[4] = 1-octanol/aqueous buffer distribution coefficient, log D of compound at pH 7.4; format: physicochemical; details: 1-octanol/aqueous buffer, read-out: logD
[5] = Drug metabolism in human liver microsomes assessed as 1-Methyl-N-((1S,2S)-1-((S)-morpholine-2-carboxamido)-2,3-dihydro-1H-inden-2-yl)-1H-indole-5-carboxamide formation by LC-MS/MS method; format: ADME, microsome
[6] = test system: Hepatocyte; experiment: Stability in rat hepatocytes assessed as formation of iminium ions by LC-MS/MS method; format: ADME, cell-based
[7] = Drug metabolism in rat hepatocytes assessed as 1-Methyl-N-((1S,2S)-1-((S)-morpholine-2-carboxamido)-2,3-dihydro-1H-inden-2-yl)-1H-indole-5-carboxamide formation by LC-MS/MS method; format: ADME, cell-based, Hepatocyte
[8] = test system: Hepatocyte; experiment: Stability in rat hepatocytes assessed as formation of aldehyde adducts by LC-MS/MS method; format: ADME, cell-based
[9] = Stability in human liver microsomes assessed as formation of aldehyde adducts by LC-MS/MS method; format: ADME, microsome
[10] = Stability in human liver microsomes assessed as formation of iminium ions by LC-MS/MS method; format: ADME, microsome
[11] = Intrinsic clearance in human liver microsomes; format: ADME, microsome; details: read-out: CLH
[12] = molecular target: hERG (KCNH2) (Homo sapiens, UniProt Q12809); experiment: Inhibition of human ERG expressed in CHO cells at 11 uM relative to control; format: cell-based; details: CHO cells that express hERG
hERG (KCNH2), sequence (Q12809 whole entry): as above

T1 sequence (Q92847 whole entry): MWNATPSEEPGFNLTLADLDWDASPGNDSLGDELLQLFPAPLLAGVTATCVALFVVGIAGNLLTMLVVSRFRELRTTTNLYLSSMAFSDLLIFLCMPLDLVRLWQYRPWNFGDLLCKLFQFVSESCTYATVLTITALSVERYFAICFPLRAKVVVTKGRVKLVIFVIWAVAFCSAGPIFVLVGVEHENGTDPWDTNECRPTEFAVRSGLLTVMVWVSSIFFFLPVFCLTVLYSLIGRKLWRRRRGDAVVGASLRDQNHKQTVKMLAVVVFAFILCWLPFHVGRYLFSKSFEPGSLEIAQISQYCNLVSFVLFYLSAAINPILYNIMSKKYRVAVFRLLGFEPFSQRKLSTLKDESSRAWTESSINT

Compound	EC50 [1] [µM]	IC50 [2] [µM]	logD [4]	IC50 [3] [µM]	other results
CN1CCO[C@H](C(=O)N[C@H]2c3ccccc3C[C@@H]2NC(=O)c2ccc3c(ccn3C)c2)C1	0.021	0.241	2.6		Drug metabolism [5]: Metabolite_Detected; Stability [6]: Unstable; Drug metabolism [7]: Metabolite_Detected; Stability [8]: Unstable; Stability [9]: Unstable; Stability [10]: Unstable
CN(C)CCC(=O)N[C@H]1c2ccccc2C[C@@H]1NC(=O)c1cc2cc(F)c(F)cc2[nH]1	0.035	0.098		3.98	
COCCNCCC(=O)N[C@H]1c2ccccc2C[C@@H]1NC(=O)c1cc2ccccc2n1C	0.16	0.43		1.58	
Cc1ccc2[nH]c(C(=O)N[C@@H]3Cc4ccccc4[C@H]3NC(=O)CCN(C)C)cc2c1	0.226	0.93		2.51	
O=C(N[C@H]1Cc2ccccc2[C@@H]1NC(=O)[C@H]1CCNC1)c1cc2cc(F)ccc2[nH]1	0.047	0.189		> 10	
CN(C)CCNC(=O)[C@@H]1c2ccccc2C[C@H]1NC(=O)c1cc2ccccc2[nH]1	0.63	0.56	2.3	12.6	microsomal CLint [11]: 3 µL/min/mg

Continued, in another order:

EC50 [1] [µM]	IC50 [2] [µM]	logD [4]	Compound	IC50 [3] [µM]	other results
0.021	0.016		Cc1ccc2[nH]c(C(=O)N[C@H]3Cc4ccccc4[C@@H]3NC(=O)CCN(C)C)cc2c1	7.94	
0.0001		3	Cc1ccc2[nH]c(C(=O)N[C@H]3Cc4ccccc4[C@@H]3C(=O)N[C@H]3CCCN(C)C3)cc2c1		microsomal CLint [11]: 132 µL/min/mg; inhibition at 11 µM [12]: 30%
